# Assay results published in PubChem BioAssay AID493160 (Sanford-Burnham Center for Chemical Genomics, 2011).
# Out of some 340,000 compounds screened, about 540 (0.16%) were called active.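 How the source made its calls: active means inhibition above about 35% when tested at 20 µM (limit read from the data); inactive means the rest.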 Many of the other results were omitted from the sample, so actives are more common in it than they were.
# Target: Hexokinase HKDC1 (Homo sapiens) (UniProt Q2TB90)
# Experiment: blockers of human HKDC1 enzyme activity – biochemical, fluorescence, uHTS, primary screen (AID 493160);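 further: plate controls were DMSO wells with enzyme for no effect and DMSO wells lacking enzyme for full effect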
# Details: recombinant HKDC1, G6PDH/diaphorase resazurin coupled fluorescence; at 20 µM; active compounds read high
# How it was run: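 Test system: HK5 enzyme. Quantity: 5 µg/mL HK5 final. Reagent: glucose and ATP substrates. Schedule: 90 min reaction incubation at room temperature, dark. Technique: resazurin-to-resorufin fluorescence via G6PDH and diaphorase coupling, 525/613 nm. Control set: DMSO wells with and without enzyme mix.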
# Sequence of Hexokinase HKDC1 (Homo sapiens) (Q2TB90 whole entry, looked up): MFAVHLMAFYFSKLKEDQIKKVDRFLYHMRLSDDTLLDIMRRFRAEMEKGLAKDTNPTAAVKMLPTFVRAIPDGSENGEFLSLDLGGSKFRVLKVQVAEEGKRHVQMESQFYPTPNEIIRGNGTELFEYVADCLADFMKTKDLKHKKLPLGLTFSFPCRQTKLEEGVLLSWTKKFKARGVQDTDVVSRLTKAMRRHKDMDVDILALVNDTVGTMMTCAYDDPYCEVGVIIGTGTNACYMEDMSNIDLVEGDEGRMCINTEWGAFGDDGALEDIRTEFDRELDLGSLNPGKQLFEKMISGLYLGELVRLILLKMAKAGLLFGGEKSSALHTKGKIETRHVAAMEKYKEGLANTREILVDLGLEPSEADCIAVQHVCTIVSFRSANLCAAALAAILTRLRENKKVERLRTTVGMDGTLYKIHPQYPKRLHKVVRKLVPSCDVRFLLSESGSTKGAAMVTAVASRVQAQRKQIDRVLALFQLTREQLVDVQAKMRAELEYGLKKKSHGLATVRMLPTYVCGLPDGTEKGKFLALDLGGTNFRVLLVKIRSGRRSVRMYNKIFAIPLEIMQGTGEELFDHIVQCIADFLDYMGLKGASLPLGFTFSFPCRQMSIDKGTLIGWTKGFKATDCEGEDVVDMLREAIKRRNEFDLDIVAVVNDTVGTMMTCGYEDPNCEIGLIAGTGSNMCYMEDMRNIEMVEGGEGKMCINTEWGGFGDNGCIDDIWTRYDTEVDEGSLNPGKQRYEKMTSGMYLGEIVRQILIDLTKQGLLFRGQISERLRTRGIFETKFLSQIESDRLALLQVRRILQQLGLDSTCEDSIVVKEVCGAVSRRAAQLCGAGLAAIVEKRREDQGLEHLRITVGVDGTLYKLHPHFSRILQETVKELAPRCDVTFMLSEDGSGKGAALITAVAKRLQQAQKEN
row,Compound,inhibition
1,CCCCN(C(=O)c1cccc(N2C(=O)c3ccccc3C2=O)c1)c1c(N)n(CCCC)c(=O)[nH]c1=O,-1.42% (inactive)
2,CCN(C[C@H]1N[C@@](Cc2ccccc2)(C(=O)OC)[C@H]2C(=O)N(Cc3ccccc3)C(=O)[C@@H]12)C(=O)c1ccc(C)cc1,-6.61% (inactive)
3,CC1CCCC(NC(=O)COC(=O)[C@@H]2CC(O)CN2S(=O)(=O)c2ccc3c(c2)OCCO3)C1C (stereo partly drawn),-2.96% (inactive)
4,CCCCc1nc(SCC(=O)Nc2nnc(C(C)C)s2)n[nH]1,-4.74% (inactive)
5,CCN(CC)C(=O)[C@H]1CC(CC(=O)NCc2ccco2)C(=O)N2CCc3c([nH]c4ccccc34)[C@]12C (stereo partly drawn),-4.97% (inactive)
6,COc1ccc(CNC(=O)CCN2C(=O)c3ccccc3C2=O)cc1,0.43% (inactive)
7,CCc1cc(CNC(=O)CC2C(=O)NCCN2CC2CCCCC2)on1 (stereo not drawn),-15.1% (inactive)
8,CC1(C)OC(=O)C(=CSc2ccc(C(C)(C)C)cc2)C(=O)O1,-2.23% (inactive)
9,O=C(Cc1ccc(NC(=O)C2CCCN(C(=O)C3CCCCC3)C2)cc1)Nc1cccc(C(=O)N2CCCCC2)c1 (stereo not drawn),-3.33% (inactive)
10,COc1cc(/C=C/C(=O)OCC(=O)N2CCOCC2)ccc1OCC#N,-1.34% (inactive)
11,CC(=O)c1c(C)[nH]c(C(=O)COC(=O)c2cccc(S(=O)(=O)N(C)c3ccccc3)c2)c1C,16.7% (inactive)
12,Cc1cc(C(=O)COC(=O)CNC(=O)c2ccc(F)cc2)c(C)n1Cc1ccco1,-4.86% (inactive)
13,CCOC(=O)/C(=C\c1ccc([N+](=O)[O-])cc1)C(=O)c1cc(C(C)=O)c(Nc2ccccc2)s1,33.5% (inactive)
14,Cc1ccc(N(C(=O)c2ccc(S(=O)(=O)N(C)C)cc2)C2C=CS(=O)(=O)C2)cc1 (stereo not drawn),-6.81% (inactive)
15,CCC(C)c1ccc(O)c(/C=N/O)c1 (stereo not drawn),-1.01% (inactive)
16,CC(=O)N(CC1CCCO1)C1(C(=O)NC2CCCC2)CCCCC1 (stereo not drawn),2.48% (inactive)
17,COc1ccc(C(CCN(Cc2ccc(OC)c(OC)c2)C(=O)CCl)c2ccccc2)cc1 (stereo not drawn),35.4% (active)
18,Cc1cccc(-n2c(SCC(=O)Nc3cccc(S(=O)(=O)NC4=NCCCCC4)c3)nc3ccccc3c2=O)c1C,1.69% (inactive)
19,Cc1cc(C)c2oc(C(=O)Nc3ccc(S(=O)(=O)Nc4nccc(C)n4)cc3)cc(=O)c2c1,0.48% (inactive)
20,COc1cc(Cl)c(C)cc1NC(=O)CSc1nnc(CN2CCCC2)o1,-4.86% (inactive)

row,Compound,inhibition
1,CCOC(=O)CSc1nncc2ccc(OC)c(OC)c12,-9.31% (inactive)
2,O=C(/C=C/c1cccc(C(F)(F)F)c1)N1CCN(c2ccccn2)CC1,3.47% (inactive)
3,O=C(COC(=O)c1ccccc1NC(=O)c1ccco1)Nc1ccc2c(c1)OC(F)(F)O2,-9.13% (inactive)
4,C=CC[C@@H](CC(=O)N[C@@H](CO)Cc1ccccc1)C(=O)N[C@H](COC(=O)[C@H](CC=C)CC(=O)OC(C)(C)C)Cc1ccccc1,-4.61% (inactive)
5,Cc1nn(C)c(C)c1NS(=O)(=O)c1ccc(OC(F)(F)F)cc1,-3.33% (inactive)
6,O=C(c1cccnc1)N(c1cc2sc(=O)oc2c2ccccc12)S(=O)(=O)c1ccccc1,38.2% (active)
7,Oc1c(C(c2ccco2)N2CCC3(CC2)OCCO3)sc2ncnn12 (stereo not drawn),0.37% (inactive)
8,CN(C(=O)CSc1cccc[n+]1[O-])C1CCCCC1,-5.14% (inactive)
9,O=C(CNC(=O)c1cc(=O)[nH]c2ccccc12)Nc1ccc(F)c(F)c1,-8.3% (inactive)
10,Cc1cc(-c2n[nH]c(=S)n2/N=C/C(Br)=C/c2ccccc2)n[nH]1,29.1% (inactive)
11,COc1cc(CO)ccc1OCC(=O)Nc1cccc2ccccc12,-1.93% (inactive)
12,CC(=O)N1CSCC1C(=O)O (stereo not drawn),-1.3% (inactive)
13,COc1nnc(-c2ccc(C)c(S(=O)(=O)N(C)C)c2)c2ccccc12,-2.23% (inactive)
14,O=C(Nc1cc(S(=O)(=O)N2CCOCC2)ccc1Cl)c1cc(=O)c2ccccc2o1,12.4% (inactive)
15,NC(=O)C1CC=CCC1C(=O)OCC(Cl)=C(Cl)Cl (stereo not drawn),-10.8% (inactive)
16,CCc1c(Nc2ccccc2Cl)nc(N)[nH]c1=O,-5.05% (inactive)
17,COc1ccc(N2CCN(C(=O)C3CCN(C(=O)c4ccccc4Cl)CC3)CC2)cc1,-1.69% (inactive)
18,COc1ccc(NC(=O)CSc2ccc(-c3ccco3)nn2)c(OC)c1,47.3% (active)
19,O=c1[nH]c2ccccc2n2c(-c3ccccc3)nnc12,46.7% (active)
20,COc1ccc(N(CC(=O)N/N=C/c2cccs2)S(=O)(=O)c2ccc(OC)c(OC)c2)cc1,-10.3% (inactive)

row,Compound,inhibition
1,CCn1cc(C(=O)N2CCN(Cc3ccc4c(c3)OCO4)CC2)c2cc(OC)c(OC)cc2c1=O,-2.84% (inactive)
2,CCN(CC(=O)Nc1ccc2c(c1)OCO2)S(=O)(=O)c1ccccc1,-0.97% (inactive)
3,C/C(=N\NC(=O)COc1ccc(C)cc1[N+](=O)[O-])c1ccc2c(c1)OCCO2,2.16% (inactive)
4,CCOC(=O)C(C)n1cnc2scc(-c3ccc(C)c(C)c3)c2c1=O (stereo not drawn),-0.93% (inactive)
5,Cc1ccc(CNC(=O)CCNS(=O)(=O)c2cccc3nonc23)cc1,10.6% (inactive)
6,C=CCN(Cc1nc(-c2cc(OC)c3c(c2)OCO3)oc1C)C1CCS(=O)(=O)C1 (stereo not drawn),-3.24% (inactive)
7,COc1ccc2[nH]c3c(c2c1)CCN1C(=O)C(CC(=O)NCc2cccc(C(F)(F)F)c2)C[C@H](C(=O)N2CCOCC2)[C@@]31C (stereo partly drawn),5.85% (inactive)
8,O=C(CSc1cccc[n+]1[O-])c1ccc(-c2ccccc2)cc1,-4.64% (inactive)
9,Cc1cc(Cl)c2oc(C(=O)N3CCC(O)(c4ccccc4)CC3)c(C)c2c1,-1.23% (inactive)
10,CCCCN1C(=O)CCC(C(=O)O)C1c1ccc(OC)cc1 (stereo not drawn),7.8% (inactive)
11,Cc1ccc2c(c1)N(S(=O)(=O)c1cc(-c3cc(C)no3)ccc1C)CCO2,1.39% (inactive)
12,C#CCOCCOCCOCCNc1nc(N2CCN(C(=O)C([C@@H](C)CC)n3cc(C(N)COC(=O)C(F)(F)F)nn3)CC2)nc(N2CCN(C(=O)[C@H](Cc3ccc(O)cc3)n3cc(C(N)[C@H](C)CC)nn3)CC2)n1 (stereo partly drawn),1.5% (inactive)
13,Cc1onc(-c2ccc(Cl)cc2)c1-c1ccnn1S(=O)(=O)c1ccc(Cl)cc1,0.4% (inactive)
14,Cc1cc[n+](-c2[nH]c(=O)sc2/C=N/NC(=O)c2ccccc2[O-])cc1C,-1.94% (inactive)
15,O=C1Nc2cc(C(=O)N3CCC(N4CCCCC4)CC3)ccc2S/C1=C\c1ccccc1,-1.91% (inactive)
16,CCn1cc(C(=O)OCC(=O)Nc2cccc(C)c2)c(=O)c2ccc(C)nc21,-3.21% (inactive)
17,Cc1noc(/C=C/c2ccco2)c1S(=O)(=O)N1CCC(C(=O)Nc2ccc(Cl)cn2)CC1,-6% (inactive)
18,O=C(O)CCn1cc(/C=C/C(=O)c2ccc(Cl)cc2)c(-c2cccc(Br)c2)n1,17.1% (inactive)
